{"source": "paper PMC5538152", "about": "(Pharmacognosy Magazine, 2017)", "key": {"[1]": {"tested_on": "caspase 8 and caspase 9", "conditions": "cited from earlier work"}, "[2]": {"tested_on": "HT29 cells", "experiment": "Nuclear morphology by Hoechst 33342/propidium iodide staining", "assay_type": "cell-based, human", "conditions": "8 μM, 48 h", "summary_of_the_method": "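Overnight cultures (1 × 10^5 cells/ml) were given test compound at 8, 14 or 28 μM or 0.5% DMSO for 48 h at 37°C, 5% CO2. Cells were harvested, washed in cold PBS and incubated with Hoechst 33342 (10 μg/ml) for 7 min at 37°C. PI (2.5 μg/ml) was then added for 15 min in the dark at room temperature. Cells were dried on slides and nuclei examined by fluorescence microscopy at ×630.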"}, "[3]": {"tested_on": "CCD-18Co normal human colon fibroblast cell line", "experiment": "In vitro cytotoxicity assay", "assay_type": "cell-based", "conditions": "72 h"}, "[4]": {"tested_on": "caspase 8 in HT29 cells", "experiment": "Active caspase 8 by flow cytometry", "assay_type": "cell-based, human", "conditions": "72 h of treatment", "summary_of_the_method": "(§1)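 HT29 cells were seeded at 1 × 10^5 cells/ml overnight, then exposed to test compound at 8, 14 or 28 μM for 72 h (37°C, 5% CO2), with untreated cells in 0.5% DMSO as control. Harvested, PBS-washed cells were labelled 45 min at 37°C with FITC-IETD-FMK (caspase 8) or FITC-LEHD-FMK (caspase 9), then washed and read by flow cytometry in FL1. Means ± SD, ≥3 independent experiments.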"}, "[5]": {"tested_on": "HeLa cervical carcinoma cell line", "conditions": "read-out: IC50 against HeLa; cited from earlier work"}, "[6]": {"tested_on": "DLD-1 colon carcinoma cell line", "conditions": "read-out: IC50 against DLD-1; cited from earlier work"}, "[7]": {"tested_on": "HT29 cells", "experiment": "Cell cycle analysis", "assay_type": "cell-based, human", "conditions": "72 h; for Percentage of cells in G2-M phase (Dip G2): untreated 7.70%; for Percentage of cells in G0-G1 phase (Dip G1): untreated 65.54%"}, "[8]": {"tested_on": "caspase 9 in HT29 cells", "experiment": "Active caspase 9 by flow cytometry", "assay_type": "cell-based, human", "conditions": "72 h of treatment", "summary_of_the_method": "as §1"}, "[9]": {"tested_on": "HT29 cells", "experiment": "Cell morphology by phase contrast microscopy", "assay_type": "cell-based, human", "conditions": "8, 14, 28 μM; dose- and time-dependent"}}}
{"smiles": "CCCC(=O)c1c(O)c(C/C=C(\\C)CCC=C(C)C)c(O)c2c([C@@H](O)CC)cc(=O)oc12", "note": "[kayeassamin A]", "values": [{"measurement": "Caspase activation", "setting": "[1]", "value": "activate caspase 8 more than caspase 9"}]}
{"smiles": "C=CC(C)(C)c1cc2cc3c(cc2oc1=O)OC(C(C)(C)OC(C)=O)C3", "note": "(stereo not shown) [Rutamarin (8), rutamarin]", "values": [{"measurement": "Nuclear morphology", "setting": "[2]", "value": "chromatin condensation"}, {"measurement": "Toxicity to normal colon cells (words)", "setting": "[3]; listed as Rutamarin", "value": "not toxic to CCD-18Co cells"}, {"measurement": "Toxicity to normal colon cells (words)", "setting": "[3]; listed as rutamarin", "value": "exerted no damage against the normal cells"}, {"measurement": "IC50", "setting": "[3]; Homo sapiens, CCD-18Co, read-out: IC50 (μM), CCD-18Co, 72 h of incubation, SRB", "value": "≥ 100", "unit": "µM"}, {"measurement": "Caspase 8 activation relative to untreated cells", "setting": "[4]", "value": 15, "unit": "fold"}, {"measurement": "IC50", "setting": "[5]", "value": 50.7, "unit": "µM"}, {"measurement": "IC50", "setting": "[6]", "value": 37.5, "unit": "µM"}, {"measurement": "Percentage of cells in G2-M phase (Dip G2)", "setting": "[7]; 8 μM", "value": 12.05, "unit": "%"}, {"measurement": "Percentage of cells in G0-G1 phase (Dip G1)", "setting": "[7]; 8 μM", "value": 75.26, "unit": "%"}, {"measurement": "Percentage of cells in G2-M phase (Dip G2)", "setting": "[7]; 14 μM", "value": 12.60, "unit": "%"}, {"measurement": "Percentage of cells in G0-G1 phase (Dip G1)", "setting": "[7]; 14 μM", "value": 76.20, "unit": "%"}, {"measurement": "Percentage of cells in G2-M phase (Dip G2)", "setting": "[7]; 28 μM", "value": 15.24, "unit": "%"}, {"measurement": "Percentage of cells in G0-G1 phase (Dip G1)", "setting": "[7]; 28 μM", "value": 76.58, "unit": "%"}, {"measurement": "Caspase 9 activation relative to untreated cells", "setting": "[8]", "value": 4, "unit": "fold"}, {"measurement": "Cellular morphological changes", "setting": "[9]", "value": "apoptotic bodies, cell shrinkage, detachment, and rounding were observed"}]}
